Fewer inactive variants are shown than the library holds.
B1: tRNA (parent)
chain: GUUCCGUUGGCGUAAUGGUAACGCGUCUCCCUCCUAAGGAGAAGACUGCGGGUUCGAGUCCCGUACGGAACG

Variants of: B1
Experiment: yeast fitness relative to wild type (ratio to wild type); higher = fitter; tRNA-Arg(CCU), competitive growth, 37 C, YPD
Method in brief: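 For this measurement, the tRNA-Arg(CCU) gene was varied by chemical synthesis at a 3% per-site mutation rate across 69 sites, and each variant was placed at the native genomic locus in Saccharomyces cerevisiae. The pooled strains went through a 24-hour competition in YPD at 37°C in six parallel replicates, with amplicons from start and end populations read by 100-nucleotide paired-end sequencing. Darwinian fitness relative to wild type followed from the change in each genotype's frequency. Genotypes needed ≥ 100 starting reads, and estimates < 0.5 were set to 0.5.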

Variant	yeast fitness
GGUCCGUUGGCGUAAUGGUAACGGGUCUCCCUCCUAAGGAGAAGACUGCGGGUUCGAGUCCCGUACGGAACG	0.769
GGUCCGUUGGCGUAAUGGUAACGAGUCUCCCUCCUAAGGAGAAGACUGCGGGUUCGAGUCCCGUACGGAACG	0.82
GGUCCAUUGGCGUAAUGGUAACACGUCUGCCUCCUAAGGAGAAGACUGCGGGUUAGAGUCCCGUACGGAACG	0.508
GGUCCGUUGGCGUAAUGGUAACGCGUCUCCCUCCUAAGGAGAAGACUGUGGGUUCGAGUCCUGUACGGAACG	0.565
GGUCCAUUGGCGUAAUGGUAACGCGUCUCCCUCCUAAGGAGAAGACUGCGGGUUCGAGUCCCGUACGGAACG	0.634
GGUCCGUUGGCGUAAUGGUAACGCGUUUCCCUCCUAAGGAGAAGAUUGCGGGUUCGAAUCCCGUACGGAACG	0.662
GGUCCGUUGGCGUAAUGGUAACGCGUCUCCCUUGUAAGGAGAAGACUCCGGGUUCGAGUCCCGUACCGAACG	≤ 0.5
GGUCCAUUGGCGUAAUGGUAACGCAUCUCCCUCCUAUGGCGAAGACUGCGGGUUCGAGUCCCGUACGGAACG	≤ 0.5
GGUCCGUUGGCGUAAUGGUAACGCGUCUGCCUGCUAAGGAGAAGACUGCGGGUUCGAGUCCCGUACGGAACG	≤ 0.5
GGUCCGUUGGCGUAAUGGUAACGCGUCUCCCUCGUAAGGAGAAGACUGCGGGUUCGAGUCCCGUACGGAACG	0.655
GGUCCGUUGGCGUAAUGGUAACGCGUCUCCCUCUUAAGGAGAAGACUGCGGGUUCGAGUCCCGUACGGAACG	0.616
GGUCCGUUGGCGUAAUGGUAACGCGUCUCCCUGCUAAGGAGAAGGCUGCGGGUUCGAGUCCCGUACGGAUCG	≤ 0.5
GGUCCGUUGGCGUAAUGGUAACGCGUCUCCUUCCUAAGGAGAAGACUGCGGGUUCGAGUCCCGGUCGGAACG	≤ 0.5
GGUCCGUUGGCGUAAUGGUAACGCGUCUCCCUGCUAAGGAGAAGACUGCGGGUUCGAGUCACGUACGGAACG	≤ 0.5
GGUCCGUUGGCGUAAUGGUAACGCGUUUCCCUCCUAAGGAGAAGAUUGCGGGUUCGAGUCCCGUACGCAACG	0.763
GGUCCGUUGGCGUAAUGGUAACGAGUCUCCGUCCUAAGGAGAAGUCUGCGGGUUCGAGUCCCGUACGGAACG	≤ 0.5
GGUCCGUUGGCGUAAUGGUAACGCGUCUCCCUGCUAAGGAGAAGACUGCGGGUUCGAGUCCUGUUCGGAACG	≤ 0.5
GGUCCGUUGGCGUAAUGGUAACGCGUCUCCCUCCUAAGGAGAAGACUGCGGGUUGGAGUCCCGUACGGAACG	0.532
GGUCCAUUGGCGUAAUGGUAACGCGUCUCCGUUCUAAGGAGAAGACUGCGGGUUCGAGGCCCGUAUGAAACG	≤ 0.5

Variant	yeast fitness
GGUCCGUUGGCGUAAUGGUAACGCGUCUCCCUCCUAAGGAGAAGACUGUGGGUUCGAGUCCCGUACGGAACG	0.957
GGUCCGUUGGCGUAAUGGUAACGCGUCUCACUCCUAAGGAGAAGAUUGCGGCUUCGAGUCCCGUACGGAACG	≤ 0.5
GGUCCGUUGGCGUAAUGGUAACGGGUCUGCGUCCUAAGGAGAAGACUGCGGGUUCGAGUCCCGUACGGAACG	0.515
GGUCCGUUGGCGUAAUGGUAACGCGUCUCGCUCCUAAGGAGAAGACUGCGGGUUCGAGUCCGGUACGGAACG	0.591
GGUCCGUUGGCGUAAUGGUAACGCGUCUCCUUCCUAAGGAGAAGACUGCAGGUUCGAGUUCCGUACGGAACG	≤ 0.5
GGUCCGUUGGCGUAAUGGUAACGCGUCUCCCUCGUAAGCAGAAGACUGCGGGUUCGAGUCCCGUACGGAACG	≤ 0.5
GGUCCGUUGGCGUAAUGGUAACGUGUCUGCCUCCUAAGGAGAAGACUGCGGGUUCGAGUCGCGUACGGAACG	0.635
GGUCCGUUGGCGUAAUGGUAACGAGUCUCCCUCCUAAGGAGAAGGCUGCGGGUUCGAGUCCCGUACGGAACG	0.586
GGUCCGUUGGCGUAAUGGUAACGAGUCUCCCUCCUAAGGAGAAGGCUGCGGGUUCGAGUCGUGUACGGAACG	≤ 0.5
GGUCCGUUGGCGUAAUGGUAACGCGUCUCCCUCCUAAGGAGAAGACUGCGGGUUCGAGUCCGGUACGGAACG	0.632
GGUCCGUUGGCGUAAUGGUAACGCGUCUCCCUCCUAAGGAGAAGAAUGCGGGUUCGAGUCCCGUAUGGAACG	0.584
GGUCCAUUGGCGUAAUGGUAACGCGUGUCCCUCCUAAGGAGAAGACUGCGGGUCCGAGUCCUGUACGGAACG	≤ 0.5
GGUCCGUUGGCGUAAUGGUAACGCGUCUCGCUCCUAAGGAGAAGACUGCGGGUUCGAGUCCCGUACGGAACG	0.679
GGUCCGUUGGCGUAAUGGUAACGGGUCUCCCUCCUAAGGAGAAGACUGCGGCUUCGAGUCCCGUAUGGAACG	0.807
GGUCCGUUGGCGUAAUGGUAACGCGUUUCCCUCCUGAGGAGAAGACUGCGGGUUCGAGUCCAGUACGGAACG	≤ 0.5
GGUCCGUUGGCGUAAUGGUAAUGCGUCUCCCCCCUAAGGAGAAGACUGCGGGUUCGAGUCCCGUACGGAACG	≤ 0.5
GGUCCGUUGGCGUAAUGGUAAUGGGUCUCCCUCCUAAGGAGAAGACUGCGGGUUCGAGUCCCGUACGGCACG	0.579
GGUCCGUUGGCGUAAUGGUAACGCGUCUCCCUCCUAAGGAGAAGACUGCGGGUUCGAGUCUCGUACGGAGCG	0.795
